Results published in ChEMBL document CHEMBL1135584, “2-Amino-6-arylthio-9-[2-(phosphonomethoxy)ethyl]purine bis(2,2,2-trifluoroethyl) esters as novel HBV-specific antiviral reagents” (J Med Chem, 2002).
pIC50: −log10 of the molar value.

Columns and labels:
[1] = Cytotoxic concentration of compound required for 50% extinction of HuH-6 cells; format: functional; conditions: Homo sapiens
Procedure, shortened: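 HuH-6 cells (parent of HB611) seeded at 1 × 10⁵ cells/mL, cultured 3 days at 37 °C, 5% CO₂ in DMEM with 10% FBS plus compound; MTS added, further 2 h at 37 °C; viability by absorbance at 490 nm; CC50 determined.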

Hepatitis B virus = assay: Concentration required to inhibit 50% of cytoplasmic HBV-DNA synthesis
Human alphaherpesvirus 1 = assay: Anti-HSV-1 activity of the compound; format: functional, organism-based

| Structure (SMILES) | CC50 [1] [µM] | pIC50 (Hepatitis B virus) | pIC50 (Human alphaherpesvirus 1) |
| --- | --- | --- | --- |
| COc1cccc(Sc2nc(N)nc3c2ncn3CCOCP(=O)(OCC(F)(F)F)OCC(F)(F)F)c1 | > 1000 | 7.40 | – |
| Cc1cccc(Sc2nc(N)nc3c2ncn3CCOCP(=O)(OCC(F)(F)F)OCC(F)(F)F)c1 | 150 | 7.05 | – |
| CCCOc1ccc(Sc2nc(N)nc3c2ncn3CCOCP(=O)(OCC(F)(F)F)OCC(F)(F)F)cc1 | 250 | 6.06 | – |
| Cc1ccccc1Sc1nc(N)nc2c1ncn2CCOCP(=O)(OCC(F)(F)F)OCC(F)(F)F | 340 | 7.10 | – |
| Nc1nc(Sc2ccc3ccccc3c2)c2ncn(CCOCP(=O)(OCC(F)(F)F)OCC(F)(F)F)c2n1 | 198 | 7.05 | – |
| Cc1ccc(Sc2nc(N)nc3c2ncn3CCOCP(=O)(OCC(F)(F)F)OCC(F)(F)F)cc1 | 110 | 7.22 | – |
| Nc1nc(Sc2ccccc2)c2ncn(CCOCP(=O)(OCC(F)(F)F)OCC(F)(F)F)c2n1 | > 1000 | 7.30 | 4.60 |
| Nc1nc(Sc2ccc([N+](=O)[O-])cc2)c2ncn(CCOCP(=O)(OCC(F)(F)F)OCC(F)(F)F)c2n1 | 380 | 6.28 | – |
| CCc1ccc(Sc2nc(N)nc3c2ncn3CCOCP(=O)(OCC(F)(F)F)OCC(F)(F)F)cc1 | 170 | 6.40 | – |
| Nc1nc(Sc2ccc(OC(F)(F)F)cc2)c2ncn(CCOCP(=O)(OCC(F)(F)F)OCC(F)(F)F)c2n1 | 820 | 7.22 | – |
| CCOc1ccc(Sc2nc(N)nc3c2ncn3CCOCP(=O)(OCC(F)(F)F)OCC(F)(F)F)cc1 | > 1000 | 6.19 | – |
| CCCCOc1ccc(Sc2nc(N)nc3c2ncn3CCOCP(=O)(OCC(F)(F)F)OCC(F)(F)F)cc1 | 260 | < 6.00 | – |
| CC(C)c1ccc(Sc2nc(N)nc3c2ncn3CCOCP(=O)(OCC(F)(F)F)OCC(F)(F)F)cc1 | 170 | 6.01 | – |
| COc1ccc(Sc2nc(N)nc3c2ncn3CCOCP(=O)(O)OCC(F)(F)F)cc1 | – | 7.15 | – |
| Nc1nc(Sc2ccc(Cl)cc2)c2ncn(CCOCP(=O)(OCC(F)(F)F)OCC(F)(F)F)c2n1 | 62 | 6.92 | – |
| CC(C)COc1ccc(Sc2nc(N)nc3c2ncn3CCOCP(=O)(OCC(F)(F)F)OCC(F)(F)F)cc1 | 100 | 6.08 | – |
| CC(C)Oc1ccc(Sc2nc(N)nc3c2ncn3CCOCP(=O)(OCC(F)(F)F)OCC(F)(F)F)cc1 | 350 | 6.54 | – |
| COc1ccccc1Sc1nc(N)nc2c1ncn2CCOCP(=O)(OCC(F)(F)F)OCC(F)(F)F | > 1000 | 7.10 | – |
| Nc1ncnc2c1ncn2CCOCP(=O)(O)O [ADEFOVIR] | > 1000 | 6.70 | – |
| COc1ccc(Sc2nc(N)nc3c2ncn3CCOCP(=O)(OCC(F)(F)F)OCC(F)(F)F)cc1 [ALAMIFOVIR] | > 1000 | 7.52 | – |
| Nc1ccn([C@@H]2CS[C@H](CO)O2)c(=O)n1 [LAMIVUDINE] | > 1000 | 5.66 | – |
